Source: ChEMBL document CHEMBL3244172, “Easily hydrolyzable, water-soluble derivatives of (+/-)-alpha-5-[1-(indol-3-yl)ethyl]-2-methylamino-delta2-thiazoline-4-one, a novel antiviral compound” (J Med Chem, 1979)

Experiments:
Mustela putorius furo [1] = test: Toxicity in ferret infected with Influenza A virus Port Chalmers/1/73 (H3N2) assessed as change in body weight at 13 mg/kg administered intranasally 7 times on day 0 and 9 times on day 1 to day 3 measured after 7 days relative to untreated control; format: organism-based; parameters: dose 13 mg/kg; conditions: in vivo, inhaled_or_intranasal, 168 h
Outline: (§1)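 Infected ferrets (700–1500 g, groups of three, untreated controls) were dosed intranasally each hour with 0.2 mL of a 50 mg/mL solution in distilled water: 7 doses on day 0 and 9 on days +1 to +3. Body weight was recorded throughout and expressed as % change.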

Mustela putorius furo [2] = test: Toxicity in ferret infected with Influenza A virus Port Chalmers/1/73 (H3N2) assessed as change in body weight at 8 mg/kg administered intranasally 7 times on day 0 and 9 times on day 1 to day 3 measured after 7 days relative to untreated control; format: organism-based; parameters: dose 8 mg/kg; conditions: in vivo, inhaled_or_intranasal, 168 h; outline: as §1
Mustela putorius furo [3] = test: Toxicity in ferret infected with Influenza A virus Port Chalmers/1/73 (H3N2) assessed as change in body weight at 16 mg/kg administered intranasally 7 times on day 0 and 9 times on day 1 to day 3 measured after 7 days relative to untreated control; format: organism-based; parameters: dose 16 mg/kg; conditions: in vivo, inhaled_or_intranasal, 168 h; outline: as §1
Influenza A virus [4] = test: (§2) Antiviral activity against Influenza A virus Port Chalmers/1/73 (H3N2) infected in ferret assessed as reduction in rectal temperature at 8 to 16 mg/kg administered intranasally 7 times on day 0 and 9 times on day 1 to day 3 relative to untreated control; format: functional; conditions: dose mg/kg 8-16
Outline: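 Infected ferrets (700–1500 g, groups of three, untreated controls) received hourly intranasal 0.2 mL of a 50 mg/mL aqueous solution: 7 doses on day 0 and 9 on days +1 to +3. Rectal temperature was recorded and readings >39.5 °C and >40.0 °C were counted on days +1 to +4.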

Influenza A virus [5] = test: as §2, with “in viral excretion by measuring hemagglutination units per ml” for “in rectal temperature”, “at 13” for “at 8 to 16”, “day 2 measured on day 2” for “day 3”; format: functional
Outline: (§3)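 Ferrets (700–1500 g, groups of three, untreated control group) were infected intranasally on day 0. Unanaesthetized animals received 0.2 mL of a 50 mg/mL solution in distilled water intranasally, from 2 h post-infection, hourly: 7 doses on day 0 and 9 daily on days +1 to +3. Nasal washings were titrated for hemagglutination with 0.5% washed chicken erythrocytes (HAU/mL) on days +2 to +4.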

Influenza A virus [6] = test: (§4) Antiviral activity against Influenza A virus Port Chalmers/1/73 (H3N2) infected in ferret assessed as reduction in viral excretion by measuring hemagglutination units per ml at 13 mg/kg administered intranasally 7 times on day 0 and 9 times on day 1 to day 3 measured on day 3 relative to untreated control; format: functional; outline: as §3
Influenza A virus [7] = test: as §4, with “on day 4 relative to” for “on day 3 relative to”; format: functional; outline: as §3
Influenza A virus [8] = test: as §4, with “at 8” for “at 13”, “day 2” for “day 3”; format: functional; outline: as §3
Influenza A virus [9] = test: as §4, with “ml at 8 mg/kg administered” for “ml at 13 mg/kg administered”, “on day 4 relative to” for “on day 3 relative to”; format: functional; outline: as §3
Influenza A virus [10] = test: as §4, with “at 16” for “at 13”, “day 2” for “day 3”; format: functional; outline: as §3
Influenza A virus [11] = test: as §4, with “16” for “13”; format: functional; outline: as §3
Influenza A virus [12] = test: as §4, with “ml at 16 mg/kg administered” for “ml at 13 mg/kg administered”, “on day 4 relative to” for “on day 3 relative to”; format: functional; outline: as §3
[13] = Solubility in water; format: physicochemical; conditions: buffer
[14] = Stability in unbuffered aqueous solutions at pH >6 assessed as compound hydrolysis; format: physicochemical; conditions: unbuffered aqueous solution
[15] = Stability in unbuffered aqueous solutions at pH >6 assessed as compound decarboxylation; format: physicochemical
Influenza A virus [16] = test: Antiviral activity against Influenza A virus Port Chalmers/1/73 (H3N2) infected in MDCK cells at 1 mg/ml by agar diffusion method; format: functional; conditions: read-out: DIZ
Outline: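 Agar diffusion: compounds were diluted to 1 mg/mL in Eagle's MEM from stocks of 10 mg/mL in water or 100 mg/mL in DMSO. 0.02 mL went into 6 mm wells cut in the agar overlay above infected monolayers (influenza in MDCK, Coxsackie B1 in HeLa). Read-out was the diameter (mm) of the plaque-free inhibition zone around each well.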

Influenza A virus [17] = test: Antiviral activity against Influenza A virus Port Chalmers/1/73 (H3N2) infected in MDCK cells assessed as plaque reduction after 3 days by agar diffusion method; format: functional
Outline: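 Plaque reduction: varying compound concentrations were put in the agar overlay above infected monolayers. Coxsackie B1/HeLa was incubated 42 h at 37 °C; influenza/MDCK 3 days at 33 °C. PDD50 is the lowest concentration giving ≥50% fewer plaques than untreated controls.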

Mustela putorius furo [18] = test: Toxicity in ferret infected with Influenza A virus Port Chalmers/1/73 (H3N2) assessed as change in body weight at 7 mg/kg administered intranasally 7 times on day 0 and 9 times on day 1 to day 3 measured after 7 days relative to untreated control; format: organism-based; parameters: dose 7 mg/kg; conditions: in vivo, inhaled_or_intranasal, 168 h; outline: as §1
Mustela putorius furo [19] = test: Toxicity in ferret infected with Influenza A virus Port Chalmers/1/73 (H3N2) assessed as change in body weight at 14 mg/kg administered intranasally 7 times on day 0 and 9 times on day 1 to day 3 measured after 7 days relative to untreated control; format: organism-based; parameters: dose 14 mg/kg; conditions: in vivo, inhaled_or_intranasal, 168 h; outline: as §1
Influenza A virus [20] = test: Antiviral activity against Influenza A virus Port Chalmers/1/73 (H3N2) infected in ferret assessed as reduction in rectal temperature at 7 to 14 mg/kg administered intranasally 7 times on day 0 and 9 times on day 1 to day 3 relative to untreated control; format: functional; conditions: dose mg/kg 7-14
Outline: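 Ferrets (700–1500 g), three per group, infected intranasally on day 0 with influenza A/Port Chalmers/1/73 (H3N2). Dosed 0.2 mL of 50 mg/mL solution in distilled water by intranasal instillation, unanaesthetized, starting 2 h post-infection and repeated hourly. Untreated and ribavirin-treated groups served as controls. Rectal temperature readings >39.5 °C and >40.0 °C were counted on days +1 to +4.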

Influenza A virus [21] = test: as §4, with “7” for “13”; format: functional; outline: as §3
Influenza A virus [22] = test: as §4, with “at 7” for “at 13”, “day 2” for “day 3”; format: functional; outline: as §3
Influenza A virus [23] = test: as §4, with “ml at 7 mg/kg administered” for “ml at 13 mg/kg administered”, “on day 4 relative to” for “on day 3 relative to”; format: functional; outline: as §3
Influenza A virus [24] = test: as §4, with “at 14” for “at 13”, “day 2” for “day 3”; format: functional; outline: as §3
Influenza A virus [25] = test: as §4, with “14” for “13”; format: functional; outline: as §3
Influenza A virus [26] = test: as §4, with “ml at 14 mg/kg administered” for “ml at 13 mg/kg administered”, “on day 4 relative to” for “on day 3 relative to”; format: functional; outline: as §3
[27] = Cytotoxicity against MDCK cells infected with Influenza A virus Port Chalmers/1/73 (H3N2) after 3 days by carbol fuchsin staining-based assay; format: cell-based, Canis lupus familiaris; conditions: dog
Outline: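 MDCK monolayers infected with influenza had compound in the agar overlay and were incubated 3 days at 33 °C. Monolayers were stained with carbol fuchsin or neutral red. MCC is the lowest concentration causing morphological cell abnormalities.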

CNC1=NC(=O)C(C(C)c2cn(C(=O)OCC(C)(C)N(C)C)c3ccccc23)S1.Cl (racemic)
Activity (Mustela putorius furo [1]): -3.3%
Activity (Mustela putorius furo [2]): -0.4%
Activity (Mustela putorius furo [3]): -3.2%
T (Influenza A virus [4]): >40 °C
Activity (Influenza A virus [5]): <4 HAU/ml
Activity (Influenza A virus [6]): <4 HAU/ml
Activity (Influenza A virus [7]): <4 HAU/ml
Activity (Influenza A virus [8]): <4 HAU/ml
Activity (Influenza A virus [9]): <4 HAU/ml
Activity (Influenza A virus [10]): <4 HAU/ml
Activity (Influenza A virus [11]): <4 HAU/ml
Activity (Influenza A virus [12]): <4 HAU/ml
solubility [13]: soluble
Stability [14]: Unstable
Stability [15]: Unstable

NC(=O)c1ncn([C@@H]2O[C@H](CO)[C@@H](O)[C@H]2O)n1 [RIBAVIRIN]
zone of inhibition at 1000 µg/mL (Influenza A virus [16]): 30 mm
PDD50 (Influenza A virus [17]): 2 µg/mL
Activity (Mustela putorius furo [18]): -4.5%
Activity (Mustela putorius furo [19]): -22.2%
Activity (Mustela putorius furo [1]): -20.1%
T (Influenza A virus [20]): >39.5 °C
Activity (Influenza A virus [21]): <4 HAU/ml
Activity (Influenza A virus [22]): <4 HAU/ml
Activity (Influenza A virus [23]): <4 HAU/ml
Activity (Influenza A virus [5]): <4 HAU/ml
Activity (Influenza A virus [6]): 12 HAU/ml
Activity (Influenza A virus [7]): <4 HAU/ml
Activity (Influenza A virus [24]): <4 HAU/ml
Activity (Influenza A virus [25]): <4 HAU/ml
Activity (Influenza A virus [26]): <4 HAU/ml
MCC at 72 h [27]: > 100 µg/mL
